EC50 and RIA data for nine compounds are collected here from ChEMBL document CHEMBL1145993, “Pyrazole derivatives as partial agonists for the nicotinic acid receptor” (J Med Chem, 2003).

Molecules are shown by their SMILES.

The species named for one experiment is Rattus norvegicus. As to the kind of experiment: G protein activation was measured by stimulation of [35S]GTP gamma-S binding to rat adipocyte membranes. It is filed as functional.
Take `CCCCc1cc(C(=O)O)n[nH]1`: the EC50 was determined as 4.12 µM.
The compound `O=C(O)c1cccnc1` [NIACIN] yielded an EC50 of 1.7 µM. This EC50 is about 2.4-fold lower than that of the compound before.
`O=C(O)c1cc[nH]n1`: a half-maximal effect (EC50) was put at 16 µM.
As to `O=C(O)c1cc(Cc2cccc(Cl)c2)n[nH]1`, the EC50 is 46.6 µM.
Same read-out and setting: the same measure for `CCCc1cc(C(=O)O)n[nH]1`: 6.1 µM.
`CC(C)c1cc(C(=O)O)n[nH]1` returned an EC50 of 13.7 µM.
Same read-out and setting: next, `O=C(O)c1n[nH]c2c1CCCC2`: 85.1 µM; `O=C(O)c1cc(Cc2ccccc2)n[nH]1`: 70.7 µM; `O=C(O)c1n[nH]c2c1CCC2`: 6.44 µM.

The species entered for the next experiment is Rattus norvegicus. Description: Relative intrinsic activity in stimulation of [35S]GTP gamma-S binding to rat spleen was determined. Format: functional. In a few lines:
(§1)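 Relative intrinsic activity is maximal stimulation of [35S]GTPγS binding (0.2 nM) as a percentage of the maximum given by nicotinic acid, which is set at 100%. Rat membranes (adipocyte for line 3, spleen for line 4) at 1 to 1.5 µg protein were incubated 90 min at 25 °C with 10 µM GDP and 100 mM NaCl, then filtered. Values are arithmetic mean ± SEM.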
As to `CCCCc1cc(C(=O)O)n[nH]1`, the RIA is on record as 80.7%.
With `O=C(O)c1cccnc1` [NIACIN], the RIA is listed as 100%.
`O=C(O)c1cc[nH]n1` had an RIA of 85.3%.
Compound `CCCc1cc(C(=O)O)n[nH]1` showed an RIA of 69.9%.
`CC(C)c1cc(C(=O)O)n[nH]1` came in with an RIA of 67.7%.
In turn, `O=C(O)c1n[nH]c2c1CCCC2` gave an RIA of 47.2%.
Same read-out and setting: next, `O=C(O)c1cc(Cc2ccccc2)n[nH]1`: 50.3%.
`O=C(O)c1n[nH]c2c1CCC2`: the RIA is 55.9%.

Another experiment is filed under the species Rattus norvegicus. Description: Relative intrinsic activity in stimulation of [35S]GTP gamma-S binding to rat adipocyte was determined. It is filed as functional. In a few lines:
as §1
With `CCCCc1cc(C(=O)O)n[nH]1`, the RIA came to 75.7%.
The same measure, in the same setting: the same measure for `O=C(O)c1cccnc1` [NIACIN]: 100%; for `O=C(O)c1cc[nH]n1`: 78.5%.
On the same count and under the same terms, the same measure for `O=C(O)c1cc(Cc2cccc(Cl)c2)n[nH]1`: 39.4%; for `CCCc1cc(C(=O)O)n[nH]1`: 53.5%; for `CC(C)c1cc(C(=O)O)n[nH]1`: 49.2%.
The compound `O=C(O)c1cc(Cc2ccccc2)n[nH]1` registered an RIA of 52.4%.
`O=C(O)c1n[nH]c2c1CCC2`: the RIA is recorded as 51.7%.

The next experiment is filed under the species Rattus norvegicus. Description: Potency required for stimulation of [35S]GTP gamma-S binding to rat spleen was determined. Format: functional, organism-based.
For the compound `CCCCc1cc(C(=O)O)n[nH]1`, the EC50 is 2.26 µM.
Still for that read-out and setting: the same measure for `O=C(O)c1cccnc1` [NIACIN]: 0.74 µM; for `O=C(O)c1cc[nH]n1`: 21.5 µM.
Take `CCCc1cc(C(=O)O)n[nH]1`: the midpoint of the response, the EC50, lay at 5.09 µM.
The same measure, in the same setting: next, `CC(C)c1cc(C(=O)O)n[nH]1`: 21.8 µM.
Compound `O=C(O)c1n[nH]c2c1CCCC2` had an EC50 of 64.6 µM.
Still for that read-out and setting: next, `O=C(O)c1cc(Cc2ccccc2)n[nH]1`: 86.9 µM.
For the compound `O=C(O)c1n[nH]c2c1CCC2`, a half-maximal response (EC50) required 6.97 µM.
